Bioassay records: PubChem, several laboratories
NR2E3 ag-1: activates human NR2E3 receptor. CHO-S Gal4-NCOR/VP16-NR2E3 two-hybrid, luciferase. inhibition of corepressor binding, % at 3.98 µM. actives 0.35% (n = 360,000);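 active = inhibition above the mean of all tested compounds plus 3 SD, cut at about 70% in these data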;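 also: 0% = DMSO with NR2E3 transfected cells and 100% = cells lacking NR2E3 construct; higher means lower luciferase signal from less NR2E3 corepressor binding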
GalR3 antagonist: antagonists of human GalR3 | O60755 | HEK293 GalR3-CNG cAMP membrane potential fluorescence; galR3 body fused to GalR1 C-terminus | inhibition, % at 3 µM | actives 0.44% (n = 360,000) | AID 651719;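 active = inhibition above the screen-wide average plus 3 SD, cut at about 13% in these data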;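 also: forskolin and galanin both at EC90 stimulate the cells; cAMP rise reported by CNG channel membrane potential dye signal; 0% = forskolin plus galanin with DMSO and 100% = forskolin alone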
Target sequence (O60755 1-299 limits assumed): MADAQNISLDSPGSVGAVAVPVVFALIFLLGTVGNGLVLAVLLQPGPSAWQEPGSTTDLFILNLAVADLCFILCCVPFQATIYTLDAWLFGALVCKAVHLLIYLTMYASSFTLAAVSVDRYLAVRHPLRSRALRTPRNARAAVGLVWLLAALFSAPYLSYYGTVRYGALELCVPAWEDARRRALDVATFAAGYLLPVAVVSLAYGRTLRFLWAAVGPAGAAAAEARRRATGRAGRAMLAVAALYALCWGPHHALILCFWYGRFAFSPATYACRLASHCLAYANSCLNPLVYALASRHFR
CHT allo act: human CHT allosteric activation. CHT-expressing cells, membrane potential dye, choline EC20; active compounds read high; LV-AA mutant CHT in HEK293 cells. B-score at 10 µM. actives 0.49% (n = 310,000). AID 488977;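 active = initial fluorescence not abnormally high and integrated response B-score, plate-corrected, over 3 SD above library mean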
NR2F2 inh: blocks human COUP-TFII nuclear receptor | inhibition, % at 8.6 µM | HEK293T NGFI-A luciferase reporter, luminescence | actives 0.7% (n = 370,000) | P24468;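 active = inhibition above a per-plate cutoff, mean inhibition of test wells between control levels plus 3 SD, cut at about 38% in these data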;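 also: cells cotransfected with COUP-TFII expression vector driving the NGFI-A reporter; 0% = median of COUP-TF2 test wells and 100% = reporter-only cells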
Target sequence (P24468 whole entry, looked up): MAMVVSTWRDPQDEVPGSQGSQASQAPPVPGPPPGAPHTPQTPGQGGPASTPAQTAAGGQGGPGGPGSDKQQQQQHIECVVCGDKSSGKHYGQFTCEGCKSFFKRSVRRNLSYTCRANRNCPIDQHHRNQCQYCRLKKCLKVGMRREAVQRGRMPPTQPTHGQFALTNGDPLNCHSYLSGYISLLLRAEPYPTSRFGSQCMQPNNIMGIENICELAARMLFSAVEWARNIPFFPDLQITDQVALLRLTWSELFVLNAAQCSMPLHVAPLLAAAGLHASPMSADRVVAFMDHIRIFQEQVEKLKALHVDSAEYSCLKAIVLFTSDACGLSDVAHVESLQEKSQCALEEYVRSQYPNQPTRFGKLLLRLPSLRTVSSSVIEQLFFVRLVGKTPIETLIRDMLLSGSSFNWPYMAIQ
CHT block: inhibitors of human choline transporter CHT; B-score at 10 µM; actives 0.86% (n = 310,000); CHT-expressing cells, membrane potential dye, choline response; active compounds read low; Q9GZV3; AID 488975;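 active = B-score over 3 SD under the library average, and starting fluorescence ratio not unusually high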;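 also: choline stimulus applied at its EC90 after an EC20 pre-addition; B-score computed on integrated fluorescence ratio after choline addition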
NR2E3 ag-2: agonists of human nuclear receptor NR2E3; Q9Y5X4; GST-NR2E3/biotin-RetCOR TR-FRET, 1536-well; inhibition of corepressor binding, % at 4.78 µM; actives 0.12% (n = 320,000); AID 2300;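 active = percent inhibition above the cutoff of mean plus 3 SD of all tested compounds, set per screening campaign, cut at about 20% in these data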;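 also: 0% = DMSO wells and 100% = biotin wells as full block of FRET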
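System: GST-tagged NR2E3 plus biotinylated RetCOR corepressor; Amount: 1.35 nM GST-tagged NR2E3 final; Dosing: single nominal compound dose of 4.8 µM; Schedule: 5 h incubation at 4 °C; Technique: TR-FRET with europium anti-GST and streptavidin-D2, 340 nm excitation; Controls: biotin wells as high control, 0.6% DMSO wells as low control.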
NR2E3 ag confirm: NR2E3 agonism confirmed in two-hybrid assay; actives 51% (n = 2,300); CHO-S mammalian two-hybrid NR2E3-NCOR, luciferase luminescence; inhibition, % at 3.98 µM; shares compounds with NR2E3 ag-1;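 active = average inhibition above a cutoff equal to the mean inhibition of all tested compounds plus one SD, cut at about 70% in these data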;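 also: 0% = DMSO in NR2E3 cells and 100% = DMSO in cells lacking NR2E3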
GAL4-VP16 luc: counter-screen for NR2E3 agonists: GAL4-VP16 reporter inhibitors. shares compounds with NR2E3 ag-1. CHO-S GAL4-VP16 luciferase reporter, luminescence. inhibition, % at 3.98 µM. actives 29% (n = 2,300). AID 624379;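 active = mean inhibition above a cutoff equal to the average over all tested compounds plus one standard deviation, cut at about 70% in these data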;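 also: luciferase from a UAS reporter driven by GAL4-VP16 transactivation; 0% = DMSO with VP16-transfected cells and 100% = DMSO with cells lacking VP16; higher means less reporter light so more repression of VP16 activity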
VP16 Luc counter: inhibits VP16 reporter, flagging COUP-TFII antagonist hits; HEK293 Gal4-VP16 luciferase reporter, luminescence; shares compounds with NR2F2 inh; actives 25% (n = 2,500); inhibition, % at 8.5 µM; in the data active = inhibition above about 13%
COUP-TFII conf: confirmation of human COUP-TFII (NR2F2) inhibitors; shares compounds with NR2F2 inh; HEK293 NGFI-A luciferase reporter, luminescence; inhibition, % at 8.5 µM; actives 45% (n = 2,500);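 active = mean inhibition over three repeats above a set limit taken from the earlier primary screen, cut at about 38% in these data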;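 also: 100% = cells given the luciferase reporter alone without the COUP-TF2 vector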
Starred values were filed as active, the others as inactive; i = inactive; x = no result given. Shown are actives, neighbours in structure and some others; about 2.3% of the full set was active somewhere.

SMILES | NR2E3 ag-1 | GalR3 antagonist | CHT allo act | NR2F2 inh | CHT block | NR2E3 ag-2 | NR2E3 ag confirm | GAL4-VP16 luc | VP16 Luc counter | COUP-TFII conf
CC(C)CC(NC(=O)CCCNC(=O)CCC(=O)OC1O[C@H]2OC3(C)CC[C@H]4[C@H](C)CCC(C1C)C24OO3)C(=O)O (some centres not stated) | 94* | -9 | i | 46* | i | -3 | 91* | 74* | -3 | 45*
C[C@H]1C[C@@H](C)C(=O)[C@@H]([C@H](O)CC2CC(=O)NC(=O)C2)C1 | 101* | -7 | i | 85* | i | 0 | 100* | 94* | 6 | 70*
COC(=O)[C@@]1(O)c2c(oc3cccc(O)c3c2=O)C=C[C@H]1O | x | x | x | -18 | x | x | x | x | x | x
Cn1nc(-c2ccc(OCC(=O)N3CCN(Cc4ccccc4)CC3)cc2)c2ccccc2c1=O | 71* | -5 | i | 55* | i | -5 | 68 | 59 | 6 | 36
C[C@H]1CCC/C=C/[C@@H]2C[C@H](O)C[C@H]2[C@@H](O)/C=C/C(=O)O1 | 86* | -7 | x | 53* | x | x | 98* | 64 | 18* | 31
N#CC1c2ccccc2-n2nncc2CN1C(=O)c1ccccc1F (configuration not stated) | 2 | -8 | x | -14 | x | x | x | x | x | x
O=C1NC2C(O)C(O)C(O)C(O)C2c2cc3c(c(O)c21)OCO3 (configuration not stated) | 99* | -2 | x | 80* | x | x | 98* | 99* | 29* | 80*
COC(=O)[C@H]1C[C@@]2(C)c3ccccc3N[C@H]2N1 | x | x | x | -4 | x | x | x | x | x | x
CN1C2CCC1/C(=C/c1ccccn1)C(=O)/C2=C\c1ccccn1 | 88* | 1 | i | 63* | i | 4 | 100* | 26 | 68* | 85*
COc1ccc(C[C@H]2NC[C@H](O)[C@H]2OC(C)=O)cc1 | 104* | 1 | i | 89* | i | 1 | 99* | 99* | 20* | 83*
N#CC1c2ccccc2-n2nncc2CN1Cc1cc(Cl)cc(Cl)c1 (configuration not stated) | 88* | -4 | x | 84* | x | x | 79* | 71* | 56* | 64*
O=[N+]([O-])c1ccc(N2CCOCC2)c2c1no[n+]2[O-] | 58 | -1 | x | 89* | x | x | 59 | 56 | 62* | -105
Cc1ccccc1-n1c(/C=C/c2ccccn2)nc2ccccc2c1=O | -25 | -5 | i | 6 | i | 0 | x | x | x | x
Cc1ccc(C(O)(C(=O)OC(C)C)C(O)c2ccccc2)cc1 (configuration not stated) | x | 4 | x | -9 | x | x | x | x | x | x
CC1C(OC(=O)CCC(=O)NC(C)(C)CO)O[C@H]2OC3(C)CC[C@H]4[C@H](C)CCC1C24OO3 (some centres not stated) | 97* | -10 | i | 46* | i | 2 | 95* | 75* | 7 | 50*
CC(c1ccccc1)n1cc(C(=O)NC2CCCC2)nn1 (configuration not stated) | x | x | x | 2 | x | x | x | x | x | x
O=C(NCCN1CCC2(CC1)C(=O)NCN2c1ccccc1)c1ccc(F)c(F)c1 | x | -10 | x | 13 | x | x | x | x | x | x
COc1cc(OC)c(OC)cc1CNCCc1cccc(F)c1 | -26 | -9 | i | -8 | i | 1 | x | x | x | x
CC(=O)N1c2ccccc2C(c2ccccc2)=NCC1C(=O)NC1CCCCC1 (configuration not stated) | x | x | x | -7 | x | x | x | x | x | x
C=CCCC(NC(=O)OCc1ccccc1)P(=O)(Oc1ccccc1)Oc1ccccc1 (configuration not stated) | x | x | x | 3 | x | x | x | x | x | x
O=C1NC2C(=CC(O)C(O)C2O)c2cc3c(c(O)c21)OCO3 (configuration not stated) | 102* | -4 | x | 91* | x | x | 100* | 99* | 25* | 84*
O=c1[nH]c(=S)[nH]c(O)c1N=Nc1ccc2c(c1)OCCO2 | -80 | -4 | i | -3 | i | -2 | x | x | x | x
O=C1NC2C(=CC(O)C(O)C2O)c2cc3c(cc21)OCO3 (configuration not stated) | 100* | -2 | x | 78* | x | x | 100* | 97* | 11 | 58*
O=c1[nH]c(O)c(N=Nc2ccc3c(c2)OCCO3)c(=O)[nH]1 | 69 | -2 | i | 82* | i | -2 | 42 | 37 | -6 | 64*
COc1cccc(C(c2nnnn2-c2ccc3c(c2)OCCO3)N2CCC(n3c(=O)[nH]c4ccccc43)CC2)c1OC (configuration not stated) | 53 | 1 | x | 40* | x | x | 21 | 25 | -2 | 7
SMILES | NR2E3 ag-1 | GalR3 antagonist | CHT allo act | NR2F2 inh | CHT block | NR2E3 ag-2 | NR2E3 ag confirm | GAL4-VP16 luc | VP16 Luc counter | COUP-TFII conf
CC1CC(C)CC(C)C(O)C(C#N)=CC=CCC(C2CCCC2C(=O)O)OC(=O)CC(O)C(C)C1 (configuration not stated) | 102* | -4 | x | 84* | x | x | 101* | 100* | 23* | 80*
Cc1ccccc1-c1ccc2c(c1)C1c3c(-c4ccccc4)nnn3-c3ccccc3C(=O)N1CC2 (configuration not stated) | 11 | 7 | x | -14 | x | x | x | x | x | x
COc1cc2c(c(OC)c1OC)-c1ccc(O)cc1C(NC(C)=O)CC2 (configuration not stated) | 47 | 3 | x | -58 | x | x | x | x | x | x
CCOC(=O)[C@]12Cc3ccc4ccccc4c3[C@H]1N(Cc1ccccc1)C(=O)c1ccccc12 | -15 | -3 | x | -13 | x | x | x | x | x | x
CCOC(=O)CC[C@@H]1CC[C@]2(CCCN(Cc3ccccn3)C2)O1 | x | x | x | -2 | x | x | x | x | x | x
CC1=C(O)C(=O)C=C2C1=CC=C1C2(C)CCC2(C)C3CC(C)(C(=O)O)CCC3(C)CCC12C (configuration not stated) | 99* | -4 | x | 79* | x | x | 95* | 77* | 81* | 83*
COc1ccc(C(c2nnnn2C(C)(C)C)N2CCC3(CC2)C(=O)NCN3c2ccccc2)cc1 (configuration not stated) | -10 | -2 | x | -15 | x | x | x | x | x | x
